Experimental data from ChEMBL document CHEMBL1255541, “Novel indoline-1- or 3,4-dihydroquinoline-1(2H)-substituted carbothiohydrazides as TPO receptor agonists” (Bioorg Med Chem Lett, 2010).

Legend:
[1] = molecular target: T1, Thrombopoietin receptor (Homo sapiens) (UniProt P40238); test: Agonist activity at human TPOR expressed in mouse BaF3 cells at 150 nM
T1 sequence (whole entry): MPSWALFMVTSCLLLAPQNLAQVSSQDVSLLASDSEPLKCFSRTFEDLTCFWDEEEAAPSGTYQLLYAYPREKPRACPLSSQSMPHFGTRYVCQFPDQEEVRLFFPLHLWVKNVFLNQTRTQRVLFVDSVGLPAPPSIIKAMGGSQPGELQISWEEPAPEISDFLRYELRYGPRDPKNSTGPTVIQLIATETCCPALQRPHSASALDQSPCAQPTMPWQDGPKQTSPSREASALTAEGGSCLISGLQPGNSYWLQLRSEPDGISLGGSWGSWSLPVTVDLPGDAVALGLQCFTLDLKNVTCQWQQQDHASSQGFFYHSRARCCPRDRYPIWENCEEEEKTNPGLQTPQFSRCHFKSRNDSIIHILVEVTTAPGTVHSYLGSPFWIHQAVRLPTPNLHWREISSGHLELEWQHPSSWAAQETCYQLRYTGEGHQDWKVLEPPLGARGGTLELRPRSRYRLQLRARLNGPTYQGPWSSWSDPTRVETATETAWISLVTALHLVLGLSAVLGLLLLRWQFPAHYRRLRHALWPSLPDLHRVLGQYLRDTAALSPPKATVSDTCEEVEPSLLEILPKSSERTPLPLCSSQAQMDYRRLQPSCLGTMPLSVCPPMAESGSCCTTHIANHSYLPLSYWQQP

[2] = molecular target: T1, Thrombopoietin receptor (Homo sapiens); test: Agonist activity at human TPOR expressed in mouse BaF3 cells at 300 nM
[3] = Cmax in rat at 5 mg/kg, po; format: ADME, organism-based; design: dose 5 mg/kg, route oral; settings: in vivo
In short: (§1)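 Test substances given as ethanolamine salts, orally at 5 mg/kg to rats. Plasma concentration–time profiles were used to derive apparent total plasma clearance (CLz/F), half-life, AUC0–t and peak plasma concentration (Cmax). Values are reported as mean ± spread.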

[4] = Half life in rat at 5 mg/kg, po; format: ADME, organism-based; design: dose 5 mg/kg, route oral; settings: in vivo
In short: as §1

[5] = Apparent total plasma clearance in rat at 5 mg/kg, po; format: ADME, organism-based; design: dose 5 mg/kg, route oral; settings: read-out: CLt/F (converted)
In short: as §1

Thrombopoietin receptor = molecular target: T2, Thrombopoietin receptor (Homo sapiens, UniProt P40238); test: Agonist activity at human TPOR expressed
T2 sequence (P40238 whole entry): T1 sequence (whole entry)

[6] = AUC (0 to t) in rat at 5 mg/kg, po; format: ADME, organism-based; design: dose 5 mg/kg, route oral; settings: plasma
In short: as §1

SMILES	% activity vs 10 ng/ml TPO [1]	% activity vs 10 ng/ml TPO [2]	EC50 (Thrombopoietin receptor)	other results
CC1=NN(c2ccc3c(c2)CCC3)C(=O)/C1=C(/C)NNC(=O)N1CCc2cc(C(=O)O)ccc21	–	–	0.046 µM	Cmax [3]: 3.55 µg/mL; half-life [4]: 1.48 h; CL/F [5]: 1.23 L/h/kg; AUC(0-t) [6]: 4.46 µg·h/mL
C/C(NNC(=S)N1CCCc2cc(C(=O)O)ccc21)=C1/C(=O)N(c2ccc(C)cc2)c2ccccc21	47.3%	101%	–	–
C/C(NNC(=S)N1CCc2cc(C(=O)O)ccc21)=C1/C(=O)N(c2ccc3c(c2)CCC3)c2ccccc21	14.3%	75.8%	–	–
C/C(NNC(=S)N1CCCc2cc(C(=O)O)ccc21)=C1/C(=O)N(c2ccc(C)c(C)c2)c2ccccc21	30.9%	33.4%	–	–
CC1=NN(c2ccc3c(c2)CCC3)C(=O)/C1=C(/C)NNC(=S)N1CCc2cc(C(=O)O)ccc21	–	–	0.003 µM	–
CC1=NN(c2ccc(C)c(C)c2)C(=O)/C1=C(/C)NNC(=S)N1CCc2cc(C(=O)O)ccc21	–	–	0.006 µM	–
CC1=NN(c2ccc3c(c2)CCC3)C(=O)/C1=C(/C)NNC(=S)N1CCCc2cc(C(=O)O)ccc21	–	–	0.035 µM	–
CCNC(=O)c1ccc2c(c1)CCN2C(=S)NN/C(C)=C1\C(=O)N(c2ccc(C)c(C)c2)N=C1C	–	–	0.026 µM	–
CC1=NN(c2ccc(C)c(C)c2)C(=O)/C1=C(/C)NNC(=S)N1CCCc2cc(C(=O)O)ccc21	–	–	0.064 µM	–
CC1=NN(c2ccc(C)c(C)c2)C(=O)/C1=C(/C)NNC(=O)N1CCc2cc(C(=O)O)ccc21	–	–	0.042 µM	Cmax [3]: 0.859 µg/mL; half-life [4]: 1.86 h; CL/F [5]: 6.78 L/h/kg; AUC(0-t) [6]: 0.923 µg·h/mL
C/C(NNC(=S)N1CCc2cc(C(=O)O)ccc21)=C1/C(=O)N(c2ccc(C)cc2)c2ccccc21	47.8%	107%	–	–

The next lines start with results.

% activity vs 10 ng/ml TPO [1]	% activity vs 10 ng/ml TPO [2]	EC50 (Thrombopoietin receptor)	SMILES	other results
72.4%	138%	–	C/C(NNC(=S)N1CCc2cc(C(=O)O)ccc21)=C1/C(=O)N(c2ccc(C)c(C)c2)c2ccccc21	–
–	–	0.031 µM	CC1=NN(c2ccc(C)c(C)c2)C(=O)/C1=C(/C)NNC(=S)N1CCc2cc(C(=O)N3CCOCC3)ccc21	–
78.1%	122%	–	C/C(NNC(=S)N1CCc2cc(C(=O)O)ccc21)=C1/C(=O)N(c2ccc(C)cc2)c2ccc(F)cc21	–
3.2%	10.6%	–	C/C(NNC(=S)N1CCc2cc(C(=O)O)ccc21)=C1/C(=O)N(c2ccc3c(c2)CCC3)c2ccc(F)cc21	–
–	–	0.022 µM	CNC(=O)c1ccc2c(c1)CCN2C(=S)NN/C(C)=C1\C(=O)N(c2ccc(C)c(C)c2)N=C1C	–
